Experiments:
Mus musculus [1] = test: Anticonvulsant activity against Bicucullin (3.75 mg/kg) induced tonic seizure at dose 400 mg/kg subcutaneously at pretreatment time of 15 min.; format: functional; settings: route subcutaneous
Summary of the method: (§1)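 CF1 mice (Sprague–Dawley) were given the compound sc in 30% polyethylene glycol 400, with vehicle-injected controls. After the stated pretreatment interval, at the time of peak effect, bicuculline 3.75 mg/kg was injected sc; this dose gives clonic and tonic seizures and death in all controls. Clonic seizure = at least one 5-s clonic spasm episode. Tonic seizure = hindlimb flexion then extension. Scored as mice protected/tested plus mean ± SD onset, minutes.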

Mus musculus [2] = test: Anticonvulsant activity against Bicucullin (3.75 mg/kg) induced tonic seizure at dose 360 mg/kg subcutaneously at pretreatment time of 15 min.; format: functional; settings: route subcutaneous; summary of the method: as §1
Mus musculus [3] = test: Anticonvulsant activity against Bicucullin (3.75 mg/kg) induced clonic seizure at dose 400 mg/kg subcutaneously at pretreatment time of 15 min.; format: functional; settings: route subcutaneous; summary of the method: as §1
Mus musculus [4] = test: Anticonvulsant activity against Bicucullin (3.75 mg/kg) induced clonic seizure at dose 360 mg/kg subcutaneously at pretreatment time of 15 min.; format: functional; settings: route subcutaneous; summary of the method: as §1
Mus musculus [5] = test: Anticonvulsant activity against Bicucullin (3.75 mg/kg) induced death at dose 400 mg/kg subcutaneously at pretreatment time of 15 min.; format: ADME, organism-based; design: dose 400 mg/kg, route subcutaneous; settings: in vivo, sc
Mus musculus [6] = species: Mus musculus; test: animal or person; settings: sc
Mus musculus [7] = test: Phase V qualification against antipicrotoxin activity administered subcutaneously at 3.2 mg/kg; format: functional; settings: sc, route subcutaneous
Mus musculus [8] = test: Anticonvulsant activity against picrotoxin (4.0 mg/kg) induced clonic seizures at 400 mg/kg subcutaneous dose 15 min pretreatment; format: functional
Mus musculus [9] = test: Anticonvulsant activity against picrotoxin (4.0 mg/kg) induced clonic seizures at 180 mg/kg subcutaneous dose 15 min pretreatment; format: functional
Mus musculus [10] = test: Anticonvulsant activity against Bicucullin (3.75 mg/kg) induced clonic seizure at dose 150 mg/kg subcutaneously at pretreatment time of 30 min.; format: functional; settings: route subcutaneous; summary of the method: as §1
Mus musculus [11] = test: Phase II qualification against administered subcutaneously was reported.; format: functional; settings: sc
Summary of the method: (§2)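 Mice were used. scMet ED50 and rotorod TD50 came from groups of 6–12 mice dosed over a range until at least three points fell within 10–90% protection or minimal neurotoxicity. Both were read at the time of peak effect, 0.5 h. ED50, TD50 and 95% confidence intervals were obtained from a plot by the Litchfield–Wilcoxon method. PI = TD50/ED50.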

Mus musculus [12] = test: Anticonvulsant activity against Subcutaneous pentylenetetrazole test at dose 600 mg/kg at 0.5 hr; format: functional
Summary of the method: (§3)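 Phase I mouse screen. Compound was suspended in 30% polyethylene glycol 400 and given by intraperitoneal injection at 30, 100, 300 or 600 mg/kg. Testing was at 30 min and 4 h (maximal electroshock or subcutaneous pentylenetetrazol), with rotorod toxicity scored alongside. Scored as animals protected/tested; toxicity was flagged at the 0.5 h or 4 h check.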

Mus musculus [13] = test: Anticonvulsant activity against Bicucullin (3.75 mg/kg) induced death at dose 150 mg/kg subcutaneously at pretreatment time of 30 min.; format: ADME, organism-based; design: dose 150 mg/kg, route subcutaneous; settings: in vivo, sc
[14] = Phase II qualification against neurotoxicity administered subcutaneously was reported.; format: toxicity, organism-based; settings: mouse, in vivo, sc; summary of the method: as §2
Mus musculus [15] = test: Anticonvulsant activity against neurologic toxicity test at dose 600 mg/kg at 0.5 hr; format: organism-based; design: dose 600 mg/kg; settings: in vivo
Summary of the method: (§4)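 Mice got the compound as a suspension in 30% polyethylene glycol 400 by ip injection (30, 100, 300, 600 mg/kg) 30 min or 4 h before the rotorod neurological toxicity test. The value is the number of animals showing toxicity over the number tested.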

Mus musculus [16] = test: Anticonvulsant activity against Subcutaneous pentylenetetrazole test at dose 300 mg/kg at 0.5 hr; format: functional; summary of the method: as §3
Mus musculus [17] = test: Anticonvulsant activity against Maximal electroshock seizure at dose 600 mg/kg at 4 hr; format: functional; summary of the method: as §3
Mus musculus [18] = test: Anticonvulsant activity against Subcutaneous pentylenetetrazole test at dose 600 mg/kg at 4 hr; format: functional; summary of the method: as §3
Mus musculus [19] = test: Anticonvulsant activity against Bicucullin (3.75 mg/kg) induced tonic seizure at dose 150 mg/kg subcutaneously at pretreatment time of 15 min.; format: functional; settings: route subcutaneous; summary of the method: as §1
[20] = Protective index is the ratio of TD50 to that of ED50; format: ADME; settings: read-out: Protective index; summary of the method: as §2
Mus musculus [21] = test: Anticonvulsant activity against Maximal electroshock seizure at dose 300 mg/kg at 4 hr; format: functional; summary of the method: as §3
Mus musculus [22] = test: Anticonvulsant activity against neurologic toxicity test at dose 600 mg/kg at 4 hr; format: organism-based; design: dose 600 mg/kg; settings: in vivo; summary of the method: as §4
Mus musculus [23] = test: Anticonvulsant activity against Maximal electroshock seizure at dose 300 mg/kg at 0.5 hr; toxic; format: ADME, organism-based; design: dose 300 mg/kg; settings: in vivo; summary of the method: as §3
Mus musculus [24] = test: Anticonvulsant activity against Bicucullin (3.75 mg/kg) induced tonic seizure at dose 150 mg/kg subcutaneously at pretreatment time of 30 min.; format: functional; settings: route subcutaneous; summary of the method: as §1
[25] = Phase V qualification against neurotoxicity administered subcutaneously at a dose (3.2 mg/kg) was reported.; format: toxicity, organism-based; settings: mouse, in vivo, sc
Mus musculus [26] = test: Anticonvulsant activity against Subcutaneous pentylenetetrazole test at dose 300 mg/kg at 4 hr; format: functional; summary of the method: as §3
Mus musculus [27] = test: Anticonvulsant activity against neurologic toxicity test at dose 300 mg/kg at 0.5 hr; format: organism-based; design: dose 300 mg/kg; settings: in vivo; summary of the method: as §4
Mus musculus [28] = test: Anticonvulsant activity against Bicucullin (3.75 mg/kg) induced death at dose 150 mg/kg subcutaneously at pretreatment time of 15 min.; format: ADME, organism-based; design: dose 150 mg/kg, route subcutaneous; settings: in vivo, sc
Mus musculus [29] = test: Anticonvulsant activity against Maximal electroshock seizure at dose 600 mg/kg at 0.5 hr; format: functional; summary of the method: as §3
Mus musculus [30] = test: Anticonvulsant activity against neurologic toxicity test at dose 300 mg/kg at 4 hr; format: organism-based; design: dose 300 mg/kg; settings: in vivo; summary of the method: as §4
Mus musculus [31] = test: Anticonvulsant activity against Bicucullin (3.75 mg/kg) induced clonic seizure at dose 150 mg/kg subcutaneously at pretreatment time of 15 min.; format: functional; settings: route subcutaneous; summary of the method: as §1
Mus musculus [32] = test: Anticonvulsant activity against Maximal electroshock seizure at dose 300 mg/kg at 0.5 hr; format: functional; summary of the method: as §3
Mus musculus [33] = test: Anticonvulsant activity against Bicucullin (3.75 mg/kg) induced death at dose 200 mg/kg subcutaneously at pretreatment time of 30 min.; format: ADME, organism-based; design: dose 200 mg/kg, route subcutaneous; settings: in vivo, sc
Mus musculus [34] = test: Anticonvulsant activity against Bicucullin (3.75 mg/kg) induced clonic seizure at dose 200 mg/kg subcutaneously at pretreatment time of 30 min.; format: functional; settings: route subcutaneous; summary of the method: as §1
Mus musculus [35] = test: Anticonvulsant activity against Bicucullin (3.75 mg/kg) induced tonic seizure at dose 200 mg/kg subcutaneously at pretreatment time of 15 min.; format: functional; settings: route subcutaneous, in the assay text read “pretreatment time of 30 min” for “pretreatment time of 15 min”; summary of the method: as §1
Mus musculus [36] = test: Anticonvulsant activity against Maximal electroshock seizure at dose 300 mg/kg at 4 hr; toxic; format: ADME, organism-based; design: dose 300 mg/kg; settings: in vivo; summary of the method: as §3
Mus musculus [37] = test: Anticonvulsant activity against Bicucullin (3.75 mg/kg) induced death at dose 300 mg/kg subcutaneously at pretreatment time of 30 min.; format: ADME, organism-based; design: dose 300 mg/kg, route subcutaneous; settings: in vivo, sc
Mus musculus [38] = test: Anticonvulsant activity against Bicucullin (3.75 mg/kg) induced clonic seizure at dose 300 mg/kg subcutaneously at pretreatment time of 30 min.; format: functional; settings: route subcutaneous; summary of the method: as §1
Mus musculus [39] = test: Anticonvulsant activity against Bicucullin (3.75 mg/kg) induced tonic seizure at dose 300 mg/kg subcutaneously at pretreatment time of 30 min.; format: functional; settings: route subcutaneous; summary of the method: as §1

SMILES	No. protected/tested (Mus musculus [12])	No. toxicity/tested (Mus musculus [15])	No. protected/tested (Mus musculus [16])	No. protected/tested (Mus musculus [17])	No. protected/tested (Mus musculus [18])	No. protected/tested (Mus musculus [21])	No. toxicity/tested (Mus musculus [22])	No. protected/tested (Mus musculus [23])	No. protected/tested (Mus musculus [26])	No. toxicity/tested (Mus musculus [27])	No. protected/tested (Mus musculus [29])	No. toxicity/tested (Mus musculus [30])	No. protected/tested (Mus musculus [32])	other results
CCCC(CCC)C(=O)O [VALPROIC ACID]	–	–	–	–	–	–	–	–	–	–	–	–	–	Average onset (Mus musculus [1]): 17 min; Average onset (Mus musculus [2]): 11 min; Average onset (Mus musculus [3]): 15 min; Average onset (Mus musculus [4]): 9 min; Average onset (Mus musculus [5]): 18 min; ED50 (Mus musculus [6]): 149 mg/kg; ED50 (Mus musculus [7]): 387 mg/kg; Average onset (Mus musculus [8]): 16 min
O=C(O)C1CCC2(CCCCCC2)C1 (stereo unspecified)	1	4	1	0	1	0	1	1	0	1	0	0	–	Average onset (Mus musculus [9]): 21 min; Average onset (Mus musculus [10]): 8 min; ED50 (Mus musculus [11]): 83 mg/kg; Average onset (Mus musculus [13]): 14 min; TD50 [14]: 193 mg/kg; Average onset (Mus musculus [19]): 10 min; selectivity ratio [20]: 2.3; ED50 (Mus musculus [7]): 167 mg/kg; Average onset (Mus musculus [24]): 13 min; TD50 [25]: 193 mg/kg; Average onset (Mus musculus [28]): 10 min; Average onset (Mus musculus [31]): 7 min
O=C([O-])C1CCC2(CCCCCC2)C1.[Na+] (stereo unspecified)	1	4	0	0	0	0	2	–	0	0	0	0	0	–
O=C(O)C1CCC2(CCCCC2)C1 (stereo unspecified)	1	4	1	0	0	0	0	1	0	3	0	0	–	Average onset (Mus musculus [33]): 12 min; Average onset (Mus musculus [34]): 8 min; Average onset (Mus musculus [35]): 11 min
O=C(O)CC1CCC2(CCCCCC2)C1 (stereo unspecified)	1	4	1	0	1	–	0	1	0	3	1	0	–	No. protected/tested (Mus musculus [36]): 0
O=C(O)C1(C(=O)O)CCC2(CCCCC2)C1	1	0	0	0	0	0	2	–	0	0	0	0	0	–
O=C(O)C1(C(=O)O)CCC2(CCCCCC2)C1	1	3	1	0	0	–	2	–	0	0	0	0	0	ED50 (Mus musculus [11]): 194 mg/kg; No. protected/tested (Mus musculus [36]): 0; TD50 [14]: 275 mg/kg; Average onset (Mus musculus [37]): 13 min; selectivity ratio [20]: 1.4; Average onset (Mus musculus [38]): 9 min; Average onset (Mus musculus [39]): 12 min

Source: ChEMBL document CHEMBL1122969, “Spiro[4.5] and spiro[4.6] carboxylic acids: cyclic analogues of valproic acid. Synthesis and anticonvulsant evaluation” (J Med Chem, 1985)
